# Source: PubChem
# PolyA inhibitor: polyadenylation inhibitors in yeast reporter cells, primary screen, luminescence, S. cerevisiae | AID 1875, 2009 | S. cerevisiae SKY197-pL101 polyadenylation reporter, beta-gal luminescence; efflux-impaired pdr1/pdr3 knockout yeast; score 100 = 6 SD above DMSO | activity score, % at 12 µM | 300,000 compounds, 0.02% hits;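 active = lowest replicate activity score at least 50, where 100 means six control SD above control mean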;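 also: yeast exposed to compound for 9 h at 30 °C; higher score means more reporter readthrough which indicates perturbed polyadenylation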
# AI-2 QS modul: Vibrio harveyi AI-2 quorum sensing modulators, primary screen, JMH597 strain, luminescence/OD600 ratio. Vibrio harveyi JMH597 AI-2 luminescence/OD600 ratio, 9 h; active compounds read low; strain lacks LuxN and CqsS sensors; 0 = neutral-control median. activity change, % at 7.5 µM. 300,000 compounds, 0.4% hits; in the data active = activity change below about -75%, passing the limit was not always enough;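 also: luminescence divided by OD600 gain over 9 h not by final OD600 alone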
# HDAC3 inh: HDAC3 deacetylase inhibitors, primary screen, biochemical, fluorescence, cell-free homogeneous; Histone deacetylase 3 (Homo sapiens), O15379; recombinant HDAC3, fluorogenic peptide/trypsin coupled; inhibition, % at 8.3 µM; 320,000 compounds, 0.15% hits; AID 2718, 2010; in the data active = inhibition above about 26%, passing the limit was not always enough
# Target sequence (O15379 whole entry, looked up): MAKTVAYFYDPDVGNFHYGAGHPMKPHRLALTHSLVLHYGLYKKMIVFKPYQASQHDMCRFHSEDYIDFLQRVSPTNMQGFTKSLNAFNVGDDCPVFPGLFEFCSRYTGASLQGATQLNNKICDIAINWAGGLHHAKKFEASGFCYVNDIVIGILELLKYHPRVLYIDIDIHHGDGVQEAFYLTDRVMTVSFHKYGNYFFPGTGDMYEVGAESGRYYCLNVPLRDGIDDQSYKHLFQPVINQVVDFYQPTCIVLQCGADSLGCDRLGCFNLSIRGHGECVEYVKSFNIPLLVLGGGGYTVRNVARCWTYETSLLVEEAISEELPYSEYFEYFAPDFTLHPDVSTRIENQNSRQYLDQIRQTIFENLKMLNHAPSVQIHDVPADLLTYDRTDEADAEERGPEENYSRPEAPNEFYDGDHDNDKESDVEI
# Efflux pump mplx: inhibitors of Candida efflux pumps in yeast, primary screen, S. cerevisiae, Nile Red, multiplex. S. cerevisiae Candida pump triplex. inhibition, % at 10 µM. 330,000 compounds, 0.44% hits;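 active = plate passing quality check with inhibition over a set limit, or well fluorescence over plate mean plus 4 SD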;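 also: Nile Red retained in pooled yeast measured as flow cytometry median fluorescence; 0% = buffer negative control and 100% = Enniatin B positive control; higher means more Nile Red kept so more efflux inhibition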
# T cruzi inh: inhibitors of intracellular T. cruzi growth, primary screen, luminescence, NIH3T3 host cells. T. cruzi beta-gal in NIH3T3, 90 h. inhibition, % (no concentration beside the values). 300,000 compounds, 1.4% hits. AID 1885, 2009;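 active = mean inhibition across valid replicates above about 55%, limit read from the data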;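 also: signal also drops with host cell toxicity which is not excluded here; 0% = plate median of DMSO wells and 100% = zero luminescence signal; higher percent means less beta-gal luminescence so fewer parasites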
#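 Read-out: Parasite load inhibition, % | Test system: Mouse NIH/3T3 fibroblasts infected with β-gal-expressing T. cruzi Tulahuen C4 | Amount: 5,000 cells/well | Medium: DMEM, 2% fetal bovine serum | Signal: GalScreen β-gal luminescence, detergent lysis, 60 min | Timing: 3 h attach, ≥90 h co-culture | Also added: Tulahuen C4 trypomastigotes, 5000/well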
# * marks the source's active call; other numbers are inactive results; ? = inconclusive; nt = no result given; ! = not active in a repeat. Compounds with a hit are over-represented: about 2.2% of the library has one in this group of screens.
SMILES,PolyA inhibitor,AI-2 QS modul,HDAC3 inh,Efflux pump mplx,T cruzi inh
COc1cc(/C=N/n2cnnc2)ccc1OC(=O)c1ccco1,26.6,23.3,27.3*,0.1,-14.7
COc1ccccc1C1CCN(Cc2ccc3ccccc3c2)CC1,-6.0,11.8,3.1,0.3,58.5*
COc1ccc(C(=O)C[n+]2cc(-c3ccc(OC)cc3)n3c2CCCC3)cc1,4.2,6.7,1.6,0.0,62.2*!
O=C(O)c1nn(CCOc2cccc(Br)c2)c(=O)c2ccccc12,7.5,-28.3,2.0,0.5,-0.1
Cc1cccc(-n2c(SCc3ccc([N+](=O)[O-])cc3)nnc2-c2c[nH]c3ccccc23)c1,11.1,19.2,11.8,-0.1,65.5*
CCOc1ccc(OCc2cccc(C(=O)Nc3ccc(CN4CCCCC4)cc3)c2)cc1,13.6,9.6,8.1,-1.2,25.7
Cc1ccc(Nc2c(-c3ccc(C)o3)nc3ncccn23)cc1,57.0*,10.3,4.8,0.2,-0.8
CN1CCC(N(C)CC(=O)Nc2cccc(Oc3ccccc3)c2)CC1,10.9,2.9,-0.3,-0.1,61.7*
CCc1ccccc1Oc1ccc(S(=O)(=O)N2CCN(C)CC2)cn1,-0.9,-56.3,1.2,-0.1,42.3
CC(C)(C)OC(=O)NCCc1nnc(SCc2ccccc2)o1,2.5,34.4,-0.3,0.0,1.0
Cc1ccc(S(=O)(=O)c2ccc([N+](=O)[O-])cn2)cc1,-9.6,-43.0,-11.1,-0.4,67.4*
O=C(CCCCC(=O)NNC(=O)COc1ccccc1)NNC(=O)COc1ccccc1,8.7,7.7,?,0.1,-0.7
C[C@@H]1C=CC(=O)O[C@@H]1c1ccc(Cl)cc1,18.6,0.0,-1.4,nt,-6.0
CCCNc1nc(-c2cc(-c3ccc(Cl)cc3)on2)cc(C(C)C)n1,3.4,11.9,3.9,-0.1,-14.8
CN(Cc1ccccc1)C1=CC(=[N+]2CCCCC2)CC(C)(C)C1,-14.5,22.4,13.6,0.0,70.2*
O=C(COc1ccc(F)cc1Cl)Nc1nc(-c2ccccn2)cs1,7.4,49.4,-2.8,0.2,75.6*
O=C(C1=NOC(CNc2ncc(C(F)(F)F)cc2Cl)C1)N1CCOCC1 (stereo not drawn),18.0,11.6,2.2,-0.1,3.4
CC(OC(=O)CCCSc1nc2ccccc2s1)C(=O)NC(N)=O (stereo not drawn),-13.8,-7.6,-3.9,0.1,-9.9
O=C(Nc1ccccc1)c1cc([N+](=O)[O-])ccc1NCc1cccnc1,9.0,10.8,0.3,-0.1,0.7
CC(=O)c1c(C)nn(C(=O)c2cccs2)c1C,-19.9,27.6,40.9*,-0.3,-8.3
CC(=O)c1sc(N/N=C\c2ccc(N(C)C)cc2)nc1C,5.4,5.8,6.1,0.3,17.6
COc1ccc(C(CNC(=O)c2cccc(N(C)C)c2)N2CCCC2)cc1 (stereo not drawn),-3.8,24.3,-14.0,-0.1,18.1
O=C(Nc1ccccc1)Nc1cc(OCC(F)(F)F)cc(OCC(F)(F)F)c1,-9.1,33.8,nt,nt,87.1*
Cc1nc(N2CCc3ccccc3C2)[nH]c(=O)c1Cc1ccccc1,-22.1,23.0,-0.5,0.0,-5.9
Clc1ccc(C2=NCCN2)cc1,-16.2,23.1,-7.3,0.3,61.7*
SMILES,PolyA inhibitor,AI-2 QS modul,HDAC3 inh,Efflux pump mplx,T cruzi inh
c1ccc(CCNc2nc(-c3ccncc3)cs2)cc1,-10.2,9.1,-4.1,-0.4,83.0*
COC(=O)C1CCN(C(=O)CN(C)Cc2ccc(C(C)(C)C)cc2)CC1,-15.1,18.7,4.8,-0.1,66.9*
OCCCNc1c2ccccc2nc2ccccc12,-26.2,15.7,-2.9,0.1,69.7*
COc1ccccc1-c1cc(C(=O)NC2CCN(C)CC2)c2ccc(Cl)c(C)c2n1,-0.1,10.4,1.8,1.6*,59.2*
Cn1cccc1C(=O)Nc1nc(-c2ccccn2)cs1,-13.7,?,8.5,-0.2,65.5*
Nc1nc(CN2CCN(c3ccccc3F)CC2)nc(N2CCCc3ccccc32)n1,nt,11.5,8.9,0.0,-5.8
N#Cc1c(N2CCN(C(=O)c3ccccc3)CC2)nc(-c2ccccc2)c2c1CCCC2,17.6,26.7,-10.2,0.0,23.4
CCOC(=O)C1Oc2ccccc2C(c2ccc(C)cc2)=C1C(=O)OC (stereo not drawn),nt,nt,nt,0.0,nt
Cc1ccc(S(=O)(=O)c2c(C)cc(C)[nH]c2=O)cc1,-9.5,20.9,-1.1,0.2,-3.4
O=C(c1ccc(F)cc1)N1CCC(C(=O)N2CCN(S(=O)(=O)c3cccc(Cl)c3)CC2)CC1,21.1,13.8,3.8,0.3,31.6
Cc1c(C(=O)Nc2nc(-c3ccccn3)cs2)oc2ccccc12,nt,nt,18.4,0.6,nt
O=C(Nc1ccccc1F)c1ccc([N+](=O)[O-])s1,-3.1,-115.2*,0.7,0.3,65.4*
CCc1cccc(Nc2c([N+](=O)[O-])cc(C(=O)N3CC(=O)Nc4ccccc43)cc2[N+](=O)[O-])c1,1.9,35.8,16.4,-0.1,77.4*
COc1ccc(OCCn2cnc(Cl)c2Cl)cc1,-4.7,-1.9,nt,0.1,-12.5
CCOC(=O)CNc1nc(C(C)(C)C)nc2c1nnn2Cc1ccccc1Cl,-9.5,15.9,-2.5,0.1,61.1*
COc1cccc(CN2CCCC(C(=O)c3ccc4c(c3)OCO4)C2)c1OC (stereo not drawn),9.5,-2.9,4.0,0.6,36.2
CS(=O)(=O)n1nc(OC(=O)c2cccc3ccccc23)cc1N,1.9,8.2,7.6,-0.2,-23.8
c1ccc(CN2CCN(c3nc(-c4ccccc4)nc(-n4ccnc4)n3)CC2)cc1,-20.1,25.4,-5.6,0.6,59.6*
Cc1ccc(-n2ncc(Br)c(Br)c2=O)cc1,-41.0,-14.5,nt,nt,74.6*
CCC(=O)Nc1cc(-c2nn(C)c(=O)c3ccccc23)ccc1OC,-2.0,15.2,1.6,-0.4,-2.9
Cc1cccc(OCc2nnc(SCC(=O)O)n2-c2ccccc2)c1,0.3,11.2,-5.9,0.4,3.5
Cc1ccc(N(C(C)C(=O)NCc2ccncc2)S(C)(=O)=O)cc1C (stereo not drawn),15.3,19.4,1.2,-0.1,0.2
COc1ccc(Nc2nc(N3CCCCC3)nc3ccccc23)c(OC)c1,-5.5,30.9,0.8,0.1,57.8*
Cc1ccc(NC(=S)/N=C(\N)Nc2nc(C)c3cc(C)c(C)cc3n2)cc1C,7.7,10.0,2.8,0.3,60.5*
